One may read the IC50 as the concentration at which inhibition is half-maximal. Lower therefore signals greater potency.

Molecules are shown by their SMILES.

Our source for the Retention_time, IC50 and t1/2 values is ChEMBL document CHEMBL3232927 (J Med Chem, 2014).

Data set [1] is described as follows: Retention time of the compound up to by LC/MS analysis. Type of data set: physicochemical. A digest of the protocol:
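Reversed-phase LC/MS on a C18 (ODS) column, 5 μm, 4.6 × 150 mm, flow 1 mL/min. Gradient from 56/44 to 98/2 methanol/water containing 15 mM NH4OAc over 15 min, then a final hold.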

Another data set relates to MDA-MB-231. As to the kind of experiment: Cytotoxicity against human MDA-MB-231 cells after 72 hrs by MTT assay. Type of data set: functional, cell-based. Particulars: MDA-MB-231, 72 h. The method, boiled down:
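MDA-MB-231 cells grown in MEM with 10% FBS and 1% pen/strep at 37 °C, seeded at 8000 cells/well in MEM with 5% FBS. 10 mM DMSO stocks were serially diluted in MEM/5% FBS: 1–10 000 nM for PTX-silicates, 0.1–1000 for DTX-silicates. Exposure 72 h, then MTT added and absorbance at 490 nm read at 60 min. IC50 from nonlinear regression of log concentration vs response; median of the IC50 distribution within the 95% confidence interval.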

A short description of data set [2]: Half life of the compound at C2 position in acetone-d6/D2O/CF3CO2H at 0.01 M by NMR spectroscopy analysis. Type of data set: physicochemical. The method, boiled down:
(§1)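 Silicates dissolved in acetone/water 10:1 (v/v) containing 1% TFA (measured pH 1.2) at ambient temperature. Silicate ester cleavage followed over time by NMR spectroscopy.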

A short description of data set [3]: Half life of the compound at C7 position in acetone-d6/D2O/CF3CO2H at 0.01 M by NMR spectroscopy analysis. It counts as physicochemical. A digest of the protocol: as §1

As for `CC(=O)O[C@@]12CO[C@@H]1C[C@H](O)[C@@]1(C)C(=O)[C@H](O)C3=C(C)[C@@H](OC(=O)[C@H](O[Si](OC(C)C)(OC(C)C)OC(C)C)[C@@H](NC(=O)OC(C)(C)C)c4ccccc4)C[C@@](O)([C@@H](OC(=O)c4ccccc4)[C@H]21)C3(C)C`, in data set [1], the Retention_time was found to be 15.9 min. In addition, in the data set on MDA-MB-231, it took 0.0002 µM to reach half-maximal inhibition (IC50). Further, in data set [2], the t1/2 was found to be 4.33 h.

Regarding `CC(=O)O[C@H]1C(=O)[C@@]2(C)[C@H]([C@H](OC(=O)c3ccccc3)[C@]3(O)C[C@H](OC(=O)[C@H](O[Si](OC(C)C)(OC(C)C)OC(C)C)[C@@H](NC(=O)c4ccccc4)c4ccccc4)C(C)=C1C3(C)C)[C@]1(OC(C)=O)CO[C@@H]1C[C@@H]2O`, in data set [1], the Retention_time was found to be 15.4 min. The compound also yielded an IC50 in the data set on MDA-MB-231 of 0.0042 µM. This compound gave a t1/2 in data set [2] of 2 h.

In data set [1], `CCO[Si](O[C@@H](C(=O)O[C@H]1C[C@@]2(O)[C@@H](OC(=O)c3ccccc3)[C@@H]3[C@]4(OC(C)=O)CO[C@@H]4C[C@H](O)[C@@]3(C)C(=O)[C@H](OC(C)=O)C(=C1C)C2(C)C)[C@@H](NC(=O)c1ccccc1)c1ccccc1)(OC(C)(C)C)OC(C)(C)C` showed a Retention_time of 16.1 min. The compound further had an IC50 in the data set with MDA-MB-231 of 0.26 µM. In addition, in data set [2], the t1/2 came out at 200 h.

In data set [1], `CCCCCCCCO[Si](OCCCCCCCC)(OCCCCCCCC)O[C@@H](C(=O)O[C@H]1C[C@@]2(O)[C@@H](OC(=O)c3ccccc3)[C@@H]3[C@]4(OC(C)=O)CO[C@@H]4C[C@H](O)[C@@]3(C)C(=O)[C@H](OC(C)=O)C(=C1C)C2(C)C)[C@@H](NC(=O)c1ccccc1)c1ccccc1` displayed a Retention_time of 22.1 min. In the data set on MDA-MB-231, this compound yielded an IC50 of 0.007 µM. In addition, the t1/2 in data set [2] was 0.2 h.

In turn, `CC[Si](CC)(CC)O[C@@H](C(=O)O[C@H]1C[C@@]2(O)[C@@H](OC(=O)c3ccccc3)[C@@H]3[C@]4(OC(C)=O)CO[C@@H]4C[C@H](O)[C@@]3(C)C(=O)[C@H](OC(C)=O)C(=C1C)C2(C)C)[C@@H](NC(=O)c1ccccc1)c1ccccc1` yielded a Retention_time in data set [1] of 15.4 min. For the same compound, in the data set with MDA-MB-231, it took 0.22 µM to reach half-maximal inhibition (IC50).

Compound `CCO[Si](OCC)(OCC)O[C@H]1C[C@H]2OC[C@@]2(OC(C)=O)[C@H]2[C@H](OC(=O)c3ccccc3)[C@]3(O)C[C@H](OC(=O)[C@H](O[Si](OCC)(OCC)OCC)[C@@H](NC(=O)c4ccccc4)c4ccccc4)C(C)=C([C@@H](OC(C)=O)C(=O)[C@]12C)C3(C)C` registered a Retention_time in data set [1] of 16.6 min. The compound further gave a half-inhibitory concentration (IC50) in the data set with MDA-MB-231 of 0.012 µM. The t1/2 came to 0.0767 h in data set [2] and 0.55 h in data set [3].

In data set [1], `CC(=O)O[C@H]1C(=O)[C@@]2(C)[C@H]([C@H](OC(=O)c3ccccc3)[C@]3(O)C[C@H](OC(=O)[C@H](O[Si](OC4CC(C)CCC4C(C)C)(OC4CC(C)CCC4C(C)C)OC4CC(C)CCC4C(C)C)[C@@H](NC(=O)c4ccccc4)c4ccccc4)C(C)=C1C3(C)C)[C@]1(OC(C)=O)CO[C@@H]1C[C@@H]2O` (stereo partly specified) showed a Retention_time of 24.5 min. The compound further displayed an IC50 in the data set on MDA-MB-231 of 0.59 µM. This compound yielded a t1/2 in data set [2] of 1150 h.

Take `CCCCCCCCO[Si](OCCCCCCCC)(OCCCCCCCC)O[C@H]1C[C@H]2OC[C@@]2(OC(C)=O)[C@H]2[C@H](OC(=O)c3ccccc3)[C@]3(O)C[C@H](OC(=O)[C@H](O)[C@@H](NC(=O)c4ccccc4)c4ccccc4)C(C)=C([C@@H](OC(C)=O)C(=O)[C@]12C)C3(C)C`: the Retention_time in data set [1] was determined as 24.6 min. The IC50 in the data set with MDA-MB-231 came to 0.29 µM. In data set [3], this compound displayed a t1/2 of 2.5 h.

`CC(=O)O[C@@]12CO[C@@H]1C[C@H](O)[C@@]1(C)C(=O)[C@H](O)C3=C(C)[C@@H](OC(=O)[C@H](O)[C@@H](NC(=O)OC(C)(C)C)c4ccccc4)C[C@@](O)([C@@H](OC(=O)c4ccccc4)[C@H]21)C3(C)C.O.O.O` [DOCETAXEL] returned a Retention_time in data set [1] of 10.9 min. This compound also had an IC50 in the data set with MDA-MB-231 of 0.001 µM.

As for `CC(=O)O[C@H]1C(=O)[C@@]2(C)[C@H]([C@H](OC(=O)c3ccccc3)[C@]3(O)C[C@H](OC(=O)[C@H](O)[C@@H](NC(=O)c4ccccc4)c4ccccc4)C(C)=C1C3(C)C)[C@]1(OC(C)=O)CO[C@@H]1C[C@@H]2O` [PACLITAXEL], the Retention_time in data set [1] is 10.5 min. In the data set on MDA-MB-231, this compound registered an IC50 of 0.0056 µM.

For the compound `CCCCCCCCO[Si](OCCCCCCCC)(OCCCCCCCC)O[C@H]1C[C@H]2OC[C@@]2(OC(C)=O)[C@H]2[C@H](OC(=O)c3ccccc3)[C@]3(O)C[C@H](OC(=O)[C@H](O[Si](OCCCCCCCC)(OCCCCCCCC)OCCCCCCCC)[C@@H](NC(=O)c4ccccc4)c4ccccc4)C(C)=C([C@@H](OC(C)=O)C(=O)[C@]12C)C3(C)C`, inhibition with MDA-MB-231 was half-maximal at 0.28 µM (IC50). Further, the t1/2 in data set [2] was 0.3 h; in data set [3], 3.33 h.

In data set [1], `CC(=O)O[C@H]1C(=O)[C@]2(C)[C@@H](O[Si](OC(C)C)(OC(C)C)OC(C)C)C[C@H]3OC[C@@]3(OC(C)=O)[C@H]2[C@H](OC(=O)c2ccccc2)[C@]2(O)C[C@H](OC(=O)[C@H](O)[C@@H](NC(=O)c3ccccc3)c3ccccc3)C(C)=C1C2(C)C` gave a Retention_time of 16.4 min. This compound also returned an IC50 in the data set with MDA-MB-231 of 0.26 µM. The compound further yielded a t1/2 in data set [3] of 28.33 h.

Compound `CC(=O)O[C@H]1C(=O)[C@]2(C)[C@@H](O[Si](OC(C)C)(OC(C)C)OC(C)C)C[C@H]3OC[C@@]3(OC(C)=O)[C@H]2[C@H](OC(=O)c2ccccc2)[C@]2(O)C[C@H](OC(=O)[C@H](O[Si](OC(C)C)(OC(C)C)OC(C)C)[C@@H](NC(=O)c3ccccc3)c3ccccc3)C(C)=C1C2(C)C` had a Retention_time in data set [1] of 18.9 min. Also, in the data set on MDA-MB-231, the IC50 came out at 1.6 µM. Further, the t1/2 came to 2.17 h in data set [2] and 25 h in data set [3].

As to `CCO[Si](OCC)(OCC)O[C@H]1C[C@H]2OC[C@@]2(OC(C)=O)[C@H]2[C@H](OC(=O)c3ccccc3)[C@]3(O)C[C@H](OC(=O)[C@H](O)[C@@H](NC(=O)c4ccccc4)c4ccccc4)C(C)=C([C@@H](OC(C)=O)C(=O)[C@]12C)C3(C)C`, the Retention_time in data set [1] turned out to be 14.6 min. Further, in the data set on MDA-MB-231, it took 0.018 µM to reach half-maximal inhibition (IC50). The t1/2 in data set [3] came out at 0.5 h.

For the compound `CCO[Si](O[C@@H](C(=O)O[C@H]1C[C@@]2(O)[C@@H](OC(=O)c3ccccc3)[C@@H]3[C@]4(OC(C)=O)CO[C@@H]4C[C@H](O)[C@@]3(C)C(=O)[C@H](O)C(=C1C)C2(C)C)[C@@H](NC(=O)OC(C)(C)C)c1ccccc1)(OC(C)(C)C)OC(C)(C)C`, the Retention_time in data set [1] is reported as 16.4 min. Moreover, the IC50 in the data set on MDA-MB-231 was 0.43 µM. In data set [2], this compound had a t1/2 of 226.67 h.

In the case of `CCO[Si](OCC)(OCC)O[C@@H](C(=O)O[C@H]1C[C@@]2(O)[C@@H](OC(=O)c3ccccc3)[C@@H]3[C@]4(OC(C)=O)CO[C@@H]4C[C@H](O)[C@@]3(C)C(=O)[C@H](O)C(=C1C)C2(C)C)[C@@H](NC(=O)OC(C)(C)C)c1ccccc1`, the Retention_time in data set [1] is listed as 14.1 min. Also, 0.0025 µM corresponded to half-maximal inhibition in the data set with MDA-MB-231 (IC50). The compound further returned a t1/2 in data set [2] of 0.183 h.

For the compound `CC(=O)O[C@H]1C(=O)[C@@]2(C)[C@H]([C@H](OC(=O)c3ccccc3)[C@]3(O)C[C@H](OC(=O)[C@H](O[Si](OC(C)=O)(OC(C)(C)C)OC(C)(C)C)[C@@H](NC(=O)c4ccccc4)c4ccccc4)C(C)=C1C3(C)C)[C@]1(OC(C)=O)CO[C@@H]1C[C@@H]2O`, the t1/2 in data set [2] was 0.583 h.

The compound `CCO[Si](OCC)(OCC)O[C@@H](C(=O)O[C@H]1C[C@@]2(O)[C@@H](OC(=O)c3ccccc3)[C@@H]3[C@]4(OC(C)=O)CO[C@@H]4C[C@H](O)[C@@]3(C)C(=O)[C@H](OC(C)=O)C(=C1C)C2(C)C)[C@@H](NC(=O)c1ccccc1)c1ccccc1` yielded a Retention_time in data set [1] of 13.8 min. Moreover, it took 0.0083 µM to reach half-maximal inhibition in the data set with MDA-MB-231 (IC50). The compound also came in with a t1/2 in data set [2] of 0.0617 h.
